The source of these data is the array DNA melting data of Ke et al. (doi:10.1101/2024.01.08.574731).

The nature of data set [1]: folding enthalpy; higher = less favourable; fluorescence melt of hairpins on a sequencing array, two-state fit. Particulars: sodium 0.088 M. An outline of the steps:
(§1)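 Bootstrapped two-state fits yielded melting temperature and folding enthalpy for library hairpins. Cy3 fluorescence, with annealed Cy3 and quencher oligos, was imaged on a sequenced MiSeq flow cell in 50 mM Na-HEPES pH 8.0, 25 mM NaCl in 2.5 °C steps up to 60 °C, and normalised to pre-quench Cy3 and to control constructs. Four replicates were combined by inverse variance, and fitted temperatures were raised by 9.35 °C to match UV melts.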

A short description of data set [2]: melting temperature; fluorescence melt of hairpins on a sequencing array, two-state fit, raised by 9.35 °C to match UV melts. Particulars: sodium 0.088 M. The method, boiled down: as §1

For the sequence GTTGGGGAAACCCAAC ((((((....)))))), in data set [1], the folding enthalpy was -36.8 kcal/mol. Also, in data set [2], the Tm is 60 °C.
Regarding GACCATGGAAACATAGTC (((.(((....))).))), the folding enthalpy in data set [1] was -19.8 kcal/mol. For the same sequence, the Tm in data set [2] came to 30.8 °C.
The like results for GCTCACGAAAGTGAAGC ((((((....))).))) were, in that order, -29 kcal/mol and 56 °C.
On to GATCGCCTTTGCGATC ((((((....)))))), for which, in data set [1], the folding enthalpy is -38.6 kcal/mol. The Tm in data set [2] worked out at 67.8 °C.
The like results for GGTGCCGAAAGGCACACC ((((((....)))..))) were, in that order, -6.62 kcal/mol and 58 °C.
The like results for GATAGCGAAAGCTTAATC ((((((....)))..))) were, in that order, -10.8 kcal/mol and 25.3 °C.
The like results for GTTGTACGAAAGTATAAC (((.(((....))).))) were, in that order, -26.9 kcal/mol and 47.6 °C.
For the sequence GCCACCTCGAAAGAGGGC (((..(((....)))))), the folding enthalpy in data set [1] is -9.58 kcal/mol. Besides, the Tm in data set [2] was found to be 44.5 °C.
In the same order, the values of GGCAAACGAAAGTTGGCC (((.(((....))).))) are -43.9 kcal/mol and 60.2 °C.
The like results for GGCAGTCGAAAGACCGCC (((.(((....))).))) were, in that order, -35 kcal/mol and 58 °C.
In the same order, the values of GGGGACGAAAGTCAACCC ((((((....)))..))) are -17.6 kcal/mol and 49 °C.
For the sequence GATTTTGGAAACAAAACC (.(((((....))))).), in data set [1], the folding enthalpy is -24.9 kcal/mol. Besides, in data set [2], the Tm stood at 29.6 °C.
With GCCCATCGAAAGATTGGC (((.(((....))).))), in data set [1], the folding enthalpy was -27.3 kcal/mol. In data set [2], the Tm amounted to 47.8 °C.
In the same order, the values of GTAGGAGGAAACTCCCAC ((.((((....)))).)) are -16.4 kcal/mol and 30.9 °C.
As to GCTGCTCGAAAGAGAGC (((.(((....)))))), in data set [1], the folding enthalpy is -20.5 kcal/mol. Further, in data set [2], the Tm amounted to 48 °C.
GCATGGCGAAAGCCCTGC (((.(((....))).))): in data set [1], the folding enthalpy was -45.3 kcal/mol. The Tm in data set [2] was found to be 53 °C.
With GGGAAAGGAAACTTCCCC (((.(((....))).))), the folding enthalpy in data set [1] was -23.3 kcal/mol. For the same sequence, the Tm in data set [2] came to 36.8 °C.
The like results for GGGACGGGAAACCGTTCC ((.((((....)))).)) were, in that order, -35.2 kcal/mol and 57.2 °C.
In the same order, the values of GGAGAACCGAAAGGTTCC (((..(((....)))))) are -9.16 kcal/mol and 43.1 °C.
The like results for GCTTTCGAAAGAATTAGC ((((((....)))..))) were, in that order, -15.1 kcal/mol and 30.5 °C.
Regarding GCGGTTGGAAACGATCGC (((.(.(....).).))), the folding enthalpy in data set [1] is -28.5 kcal/mol. Further, the Tm in data set [2] was 45.3 °C.
In the same order, the values of GTAGTGGGAAACCATTAC (((.(((....))).))) are -32 kcal/mol and 38.1 °C.
The like results for GCCCACGGAAACGCGAGC ((.(.((....)).).)) were, in that order, -14.7 kcal/mol and 28 °C.
The like results for GTCGTCCGAAAGGAAGAC (((.(((....))).))) were, in that order, -33 kcal/mol and 55.9 °C.
Regarding GACAAGGGAAACCCTGTC ((((.((....)).)))), the folding enthalpy in data set [1] was -27.8 kcal/mol. Moreover, in data set [2], the Tm amounted to 42.5 °C.
As to GCGGTCCACCGC ((((....)))), the folding enthalpy in data set [1] is -26.2 kcal/mol. Moreover, the Tm in data set [2] turned out to be 68.5 °C.
In the case of GTCAAGGGAAACCTTGGC (.(((((....))))).), the folding enthalpy in data set [1] is -33.1 kcal/mol. In data set [2], the Tm turned out to be 49.4 °C.
In the same order, the values of GTTGAAGGAAACCTCAAC (((((.(....).))))) are -31 kcal/mol and 36 °C.
Regarding GGCTTGCGAAAGCATGCC (((.(((....))).))), the folding enthalpy in data set [1] was -31.4 kcal/mol. Further, the Tm in data set [2] came out at 66.6 °C.
On to GCATCGCGAAAGCATTGC (((..((....))..))), for which, in data set [1], the folding enthalpy is -13.1 kcal/mol. The Tm in data set [2] was determined as 37.7 °C.
As to GATCAGAAGACTGATC ((((((....)))))), the folding enthalpy in data set [1] is -29.1 kcal/mol. Besides, the Tm in data set [2] was 44.9 °C.
The like results for GGATGCGAAAGCAATTCC ((((((....)))..))) were, in that order, -16.1 kcal/mol and 36.7 °C.
In the same order, the values of GGTTAACCGAAAGGTACC (((..(((....)))))) are -17.4 kcal/mol and 38 °C.
The like results for GGCGTTGGAAACGATGCC (((.(.(....).).))) were, in that order, -24.9 kcal/mol and 48 °C.
Take GATCGTGCGACGATC ((((((...)))))): the folding enthalpy in data set [1] is -38.4 kcal/mol. Moreover, in data set [2], the Tm worked out at 56.8 °C.
In the same order, the values of GCGGAGTGCCGC ((((....)))) are -13.7 kcal/mol and 57.1 °C.
The like results for GATCGCGAAAGCGTAATC ((((((....)))..))) were, in that order, -8.8 kcal/mol and 29.2 °C.
In the same order, the values of GATCCCTTGAGGGATC ((((((....)))))) are -42.9 kcal/mol and 62.4 °C.
Consider GACCGTGGAAACGCGGTC (((((.(....).))))), for which the folding enthalpy in data set [1] is -40 kcal/mol. In data set [2], the Tm stood at 58.6 °C.
In the same order, the values of TTGCGGAAACGCAA (((((....))))) are -18.1 kcal/mol and 57.6 °C.
The like results for GCCGGCGAAAGCCCGGGC ((((((....)))..))) were, in that order, -17.6 kcal/mol and 62.1 °C.
Turning to GCTGTCCGAAAGGATAGC (((.(((....))).))), the folding enthalpy in data set [1] was -39.6 kcal/mol. In addition, the Tm in data set [2] worked out at 59.3 °C.
The like results for GAAGCCGAAAGGCGTTTC ((((((....)))..))) were, in that order, -8.82 kcal/mol and 44.7 °C.
In the same order, the values of GTCCGCGGAAACGCAGAC (((.(((....))).))) are -21.5 kcal/mol and 49.9 °C.
The like results for GCGCTCGAAAGAGCACGC ((((((....)))..))) were, in that order, -16.7 kcal/mol and 60 °C.
Consider GAACGCCGAAAGGCATTC (((.(((....))).))), for which the folding enthalpy in data set [1] was -17.8 kcal/mol. Further, the Tm in data set [2] came to 43.3 °C.
Take GCGAACGAAAGTTTCCGC ((((((....)))..))): the folding enthalpy in data set [1] was -21.1 kcal/mol. Further, the Tm in data set [2] is 36.2 °C.
The like results for GATCCAGTGGTGGATC ((((((....)))))) were, in that order, -34.6 kcal/mol and 50.4 °C.
The like results for GTGATGGGAAACTATCAC (((((.(....).))))) were, in that order, -32.2 kcal/mol and 45.6 °C.
On to GGGATCGAAAGATCCCCC ((((((....)))..))), for which the folding enthalpy in data set [1] is -10.2 kcal/mol. In data set [2], the Tm came to 68.2 °C.
For GATGGCGGAAACGTCATC ((((.((....)).)))), the folding enthalpy in data set [1] is -43.7 kcal/mol. For the same sequence, the Tm in data set [2] stood at 55.3 °C.
With GATCAACCCTTGATC ((((((...)))))), the folding enthalpy in data set [1] was -30.4 kcal/mol. Further, in data set [2], the Tm was 43.6 °C.
In the same order, the values of GTCTCACCGAAAGGTGAC (((..(((....)))))) are -7.93 kcal/mol and 36.1 °C.
As to GACACGGGAAACCACGTC (((..((....))..))), the folding enthalpy in data set [1] is -29 kcal/mol. In data set [2], the Tm came out at 34.6 °C.
Take TTGTCGAAAGACAA (((((....))))): in data set [1], the folding enthalpy is -18.1 kcal/mol. Besides, in data set [2], the Tm was 55 °C.
